Reference: PMC12799515 (Journal of Orthopaedic Translation, 2025)

Columns and labels:
mitophagy = conditions: cited from earlier work
[1] = test system: osteogenic-related genes Ocn, Runx2, Alpl in inTPCs; assay: qRT–PCR of osteogenic-related genes in inTPCs; type: cell-based, C57BL/6 J mice; conditions: 1 μM CCCP or 5 μM CsA, three stimulation cycles in ODM, vs vehicle
In short: (§1)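 Mouse tendon cells (passage 3–4) received three 4-day cycles: 2 days of ODM containing test compound or equal-volume solvent, then 2 days of plain ODM. Transcripts were measured by SYBR Green qRT–PCR, normalised to Gapdh, with relative expression calculated by the 2−ΔΔCt method.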

inTPCs [2] = assay: ALP and ARS staining of inTPCs; type: cell-based, C57BL/6 J mice; conditions: 1 μM CCCP or 5 μM CsA, vs vehicle; for ARS staining: four stimulation cycles; for ALP staining: three stimulation cycles
In short: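 Mouse tendon cells were digested with collagenase, grown in low-glucose DMEM/15% FBS and used at passage 3–4. Each cycle was 2 days of ODM (high-glucose DMEM, 10−8 M dexamethasone, 50 μg/mL vitamin C, 10 mM β-glycerol phosphate, 10% FBS) with test compound or solvent, then 2 days of plain ODM. ALP: 3 cycles, 4% PFA 30 min, BCIP/NBT stain. ARS: 4 cycles, kit fixative 20 min. Positive ratio quantified by image analysis.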

[3] = test system: OCN, RUNX2, ALP in inTPCs; assay: Western blotting of osteogenic-related proteins in inTPCs; type: cell-based, C57BL/6 J mice; conditions: for protein expression of OCN, RUNX2, ALP: 1 μM CCCP or 5 μM CsA, three stimulation cycles in ODM, vs vehicle
In short: (§2)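 Mouse tendon cells were treated in one of two ways: three 4-day cycles (2 days ODM with test compound or solvent, then 2 days plain ODM), or 2 days of osteogenic induction with 100 nM Slc25a4 siRNA (RNAiMAX) ±1 μM test compound added on day 2. Proteins were extracted in RIPA with protease/phosphatase inhibitors, heated to 100 °C for 10 min, separated by SDS-PAGE, transferred to PVDF, blocked with 5% milk and detected by ECL. Bands were quantified by densitometry.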

[4] = test system: mitophagy-related genes Pink1, Prkn, LC3b, p62 in inTPCs; assay: qRT–PCR of mitophagy-related genes in inTPCs; type: cell-based, C57BL/6 J mice; conditions: 1 μM CCCP or 5 μM CsA, three stimulation cycles in ODM, vs vehicle
In short: as §1

[5] = test system: PINK1, Parkin, LC3BⅡ, p62 in inTPCs; assay: Western blotting of mitophagy-related proteins in inTPCs; type: cell-based, C57BL/6 J mice
In short: as §2

[6] = no reference given; cited from earlier work
inTPCs [7] = assay: Apoptosis; type: cell-based, C57BL/6 J mice; conditions: 1 μM CCCP or 5 μM CsA
ANT1 in inTPCs = assay: ANT1/Slc25a4 expression in inTPCs; type: cell-based, C57BL/6 J mice; conditions: two days osteogenic induction, 1 μM CCCP
In short: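 Mouse tendon cells under 2 days of osteogenic induction were transfected with 100 nM Slc25a4 siRNA or control siRNA (RNAiMAX) for 2 days, with 1 μM test compound added on day 2. ANT1 protein was measured by western blot (RIPA lysis with protease/phosphatase inhibitors, 100 °C 10 min, SDS-PAGE, PVDF, 5% milk block, ECL, band densitometry). Slc25a4 mRNA was measured by SYBR qRT–PCR against Gapdh (2−ΔΔCt).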

inTPCs [8] = assay: Cell viability; type: cell-based, C57BL/6 J mice; conditions: 1 μM CCCP or 5 μM CsA, 48 h
In short: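 Mouse tendon cells (passage 3–4) were seeded in 96-well plates and exposed to test compound at varying concentrations (0, 0.1, 0.5, 1, 5, 10 μM for the inhibitor) for 48 h. They were then incubated with 10% CCK-8 at 37 °C for 1 h, and absorbance was read at 450 nm to calculate viability.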

[9] = 1 μM CCCP or 5 μM CsA, three stimulation cycles in ODM, vs vehicle
[10] = two days osteogenic induction, 100 nM si-Slc25a4 two days, or 1 μM CCCP

Compound | gene expression of Ocn, Runx2, Alpl [1] | ARS staining (inTPCs [2]) | ALP staining (inTPCs [2]) | protein expression of OCN, RUNX2, ALP [3] | gene expression of Pink1, Prkn, LC3b [4] | p62 gene expression [4] | p62 protein expression [5, 9] | protein expression of PINK1, Parkin, LC3BⅡ [5, 9] | toxicity of ANT1 inhibitors [6] | further results
OC1c2cc3ccc4cccc5ccc(c2C2OC2C1O)c3c45 (stereo not shown) [benzo(a)pyrene-7,8-dihydrodiol-9, 10-epoxide] |  |  |  |  |  |  |  |  |  | mitophagy (mitophagy): suppressed
cyclosporin A [CsA] | suppressed | reduced | reduced | downregulated | suppressed | promoted | p62 accumulation | downregulated |  | 
C=C1[C@@H]2CC[C@H]3[C@]4(C)C[C@H](O[C@@H]5O[C@H](CO)[C@@H](OS(=O)(=O)O)[C@H](OS(=O)(=O)O)[C@H]5OC(=O)CC(C)C)CC(C(=O)O)(C(=O)O)[C@H]4CC[C@]3(C2)[C@H]1O [CATR, carboxyatractyloside] |  |  |  |  |  |  |  |  | toxic agents unsuitable for clinical use | 
CO[C@H](C/C=C\C=C\CC/C=C/C[C@H](C)/C=C/C(=C\C(=O)O)CC(=O)O)/C(C)=C\C=C(/C)C(=O)O [BKA, bongkrekic acid] |  |  |  |  |  |  |  |  | toxic agents unsuitable for clinical use | 
N#CC(C#N)=NNc1cccc(Cl)c1 [CCCP, carbonyl cyanide 3-chlorophenylhydrazone] | increased | increased | increased | upregulated | increased | suppressed | p62 suppression | upregulated |  | apoptosis (inTPCs [7]): did not cause poisoning (Fig. 3A and B) or apoptosis; ANT1 protein expression (ANT1 in inTPCs): did not affect ANT1 expression; protein expression of RUNX2, ALP [3, 10]: promoted; p62 protein expression [5, 10]: suppressed; protein expression of PINK1, Parkin, LC3BⅡ [5, 10]: promoted; cell viability (poisoning) (inTPCs [8]): did not cause poisoning
